Measurements from ChEMBL document CHEMBL1145523, “Genetic targeting of the kinase activity of the Met receptor in cancer cells” (Proc Natl Acad Sci U S A, 2007).
Calls of active or inactive are those of the source. No cut-off for these calls is given here.

Assays:
DLD-1 [1] = assay: Inhibition of human p70s6K phosphorylation in DLD1 cells at 2.5 uM; type: cell-based
In short: (§1)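 Parental or MET-KD DLD1 cells held 16 h with or without 2.5 μM inhibitor, then lysed. Phosphorylation read on a human phospho-MAPK antibody array following the kit instructions. Dot signals quantified by densitometry and normalized to untreated WT DLD1 cells (set to 1). Significance by two-tailed Student's t test against WT untreated cells.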

DLD-1 [2] = assay: Reduction of proliferation in human DLD1 KD2 cell carrying inactive MET kinase at 2.5 uM by ATP-based assay; type: functional
In short: (§2)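 Parental DLD1 and two independent MET-KD clones seeded at equal density in 96-well plates and given 2.5 μM inhibitor. Cell number measured as ATP-based luminescence (RLU). Mean of triplicates ± SD.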

DLD-1 [3] = assay: Reduction of proliferation in human DLD1 KD1 cell carrying inactive MET kinase at 2.5 uM by ATP-based assay; type: functional; in short: as §2
DLD-1 [4] = assay: Reduction of proliferation in human DLD1 cells at 2.5 uM by ATP-based assay; type: functional, cell-based; in short: as §2
DLD1 KD [5] = assay: Inhibition of human p70s6K phosphorylation in DLD1 KD cells carrying inactive MET kinase at 2.5 uM; type: cell-based; in short: as §1
[6] = biological target: T1, c-Jun N-terminal kinase, JNK (Homo sapiens) (UniProt P45983+P53779+P45984); assay: Inhibition of human JNK phosphorylation in DLD1 KD cells carrying kinase inactive MET at 2.5 uM; type: cell-based; in short: as §1
[7] = biological target: T1, c-Jun N-terminal kinase, JNK (Homo sapiens); assay: Inhibition of human JNK phosphorylation in DLD1 cells at 2.5 uM; type: cell-based; conditions: DLD-1; in short: as §1
DLD1 KD [8] = assay: Inhibition of human MSK phosphorylation in DLD1 KD cells carrying inactive MET kinase at 2.5 uM; type: cell-based; in short: as §1
DLD-1 [9] = assay: Inhibition of human MSK phosphorylation in DLD1 cells at 2.5 uM; type: cell-based; in short: as §1
[10] = biological target: Mitogen-activated protein kinase 14 (Homo sapiens) (UniProt Q16539); assay: Inhibition of human p38-alpha phosphorylation in DLD1 cells at 2.5 uM; type: cell-based; conditions: DLD-1; in short: as §1
Mitogen-activated protein kinase 14 (Homo sapiens), sequence (Q16539 whole entry): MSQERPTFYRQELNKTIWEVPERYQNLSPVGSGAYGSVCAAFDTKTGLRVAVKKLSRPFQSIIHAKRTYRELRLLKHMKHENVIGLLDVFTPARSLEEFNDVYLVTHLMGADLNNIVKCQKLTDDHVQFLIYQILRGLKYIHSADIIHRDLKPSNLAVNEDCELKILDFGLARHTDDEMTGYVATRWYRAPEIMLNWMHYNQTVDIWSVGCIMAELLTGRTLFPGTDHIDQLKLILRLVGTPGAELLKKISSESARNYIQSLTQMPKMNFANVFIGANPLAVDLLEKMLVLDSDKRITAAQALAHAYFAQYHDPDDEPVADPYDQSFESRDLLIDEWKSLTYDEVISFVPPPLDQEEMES

[11] = biological target: Mitogen-activated protein kinase 14 (Homo sapiens) (UniProt Q16539); assay: Inhibition of human p38-alpha phosphorylation in DLD1 KD cells carrying inactive MET kinase at 2.5 uM; type: cell-based; in short: as §1

- Activity [6]: Active
- Activity [7]: Active
- Activity [10]: Active
- Activity [11]: Active
Compound: Cc1[nH]c(/C=C2\C(=O)Nc3ccc(S(=O)(=O)N(C)c4cccc(Cl)c4)cc32)c(C)c1C(=O)N1CCN(C)CC1
- Activity (DLD-1 [1]): Active
- Activity (DLD-1 [2]): Active
- Activity (DLD-1 [3]): Active
- Activity (DLD-1 [4]): Active
- Activity (DLD1 KD [5]): Active
- Activity (DLD1 KD [8]): Active
- Activity (DLD-1 [9]): Active
